# According to ChEMBL document CHEMBL2203081 (Bioorg Med Chem Lett, 2012):
# What was measured:
# [1] = biological target: Serine/threonine-protein kinase TBK1 (Homo sapiens) (UniProt Q9UHD2); test: Inhibition of TBK1 assessed as residual activity at 10 uM relative to control
# [2] = biological target: T1, Mitogen-activated protein kinase kinase kinase 7 (Homo sapiens) (UniProt O43318); test: Inhibition of TAK1 assessed as residual activity at 10 uM relative to control
# T1 sequence (whole entry): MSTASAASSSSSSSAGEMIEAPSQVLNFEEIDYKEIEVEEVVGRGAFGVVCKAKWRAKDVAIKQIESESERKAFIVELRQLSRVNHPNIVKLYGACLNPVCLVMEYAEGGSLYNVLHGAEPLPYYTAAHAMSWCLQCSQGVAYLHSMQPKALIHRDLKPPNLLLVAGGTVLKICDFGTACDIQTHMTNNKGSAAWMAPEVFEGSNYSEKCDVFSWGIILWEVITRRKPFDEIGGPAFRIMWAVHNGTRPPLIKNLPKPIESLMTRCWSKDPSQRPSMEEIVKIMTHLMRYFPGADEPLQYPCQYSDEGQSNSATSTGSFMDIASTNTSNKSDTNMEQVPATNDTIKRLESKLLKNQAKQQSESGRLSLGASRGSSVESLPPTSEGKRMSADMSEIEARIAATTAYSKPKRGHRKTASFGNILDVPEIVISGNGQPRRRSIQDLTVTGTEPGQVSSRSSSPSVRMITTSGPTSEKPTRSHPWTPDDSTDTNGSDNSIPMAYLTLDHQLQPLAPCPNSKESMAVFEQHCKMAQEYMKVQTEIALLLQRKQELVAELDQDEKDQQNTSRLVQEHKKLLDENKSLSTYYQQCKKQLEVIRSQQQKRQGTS
# [3] = biological target: Maternal embryonic leucine zipper kinase (Homo sapiens) (UniProt Q14680); test: Inhibition of MELK assessed as residual activity at 1 uM
# [4] = biological target: MAP/microtubule affinity-regulating kinase 3 (Homo sapiens) (UniProt P27448); test: Inhibition of MARK3 assessed as residual activity at 10 uM relative to control
# Sequence of MAP/microtubule affinity-regulating kinase 3 (Homo sapiens) (P27448 whole entry, looked up): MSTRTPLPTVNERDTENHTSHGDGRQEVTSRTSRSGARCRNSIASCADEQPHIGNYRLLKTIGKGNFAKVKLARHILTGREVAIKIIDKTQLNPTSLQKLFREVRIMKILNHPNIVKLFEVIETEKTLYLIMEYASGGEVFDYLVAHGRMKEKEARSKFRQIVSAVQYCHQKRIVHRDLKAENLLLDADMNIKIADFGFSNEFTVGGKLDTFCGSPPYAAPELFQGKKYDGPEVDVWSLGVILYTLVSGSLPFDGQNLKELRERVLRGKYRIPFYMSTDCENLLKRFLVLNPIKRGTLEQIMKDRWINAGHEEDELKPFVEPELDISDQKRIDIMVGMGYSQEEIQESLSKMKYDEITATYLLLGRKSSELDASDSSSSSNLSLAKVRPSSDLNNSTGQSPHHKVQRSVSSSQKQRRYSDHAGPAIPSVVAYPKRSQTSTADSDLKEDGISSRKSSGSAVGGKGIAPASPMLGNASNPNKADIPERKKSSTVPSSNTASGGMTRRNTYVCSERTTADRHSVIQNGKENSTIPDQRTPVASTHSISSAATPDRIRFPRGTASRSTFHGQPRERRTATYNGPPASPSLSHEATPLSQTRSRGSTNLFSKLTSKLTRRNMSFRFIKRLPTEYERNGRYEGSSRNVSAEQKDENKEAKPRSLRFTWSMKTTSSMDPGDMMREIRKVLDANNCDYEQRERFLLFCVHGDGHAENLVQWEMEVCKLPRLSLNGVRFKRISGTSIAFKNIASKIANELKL
# [5] = biological target: Mitogen-activated protein kinase kinase kinase kinase 3 (Homo sapiens) (UniProt Q8IVH8); test: Inhibition of MAP4K3 assessed as residual activity at 10 uM relative to control
# [6] = biological target: T2, Serine/threonine-protein kinase STK11 (Homo sapiens) (UniProt Q15831); test: Inhibition of LKB1 assessed as residual activity at 10 uM relative to control
# T2 sequence (whole entry): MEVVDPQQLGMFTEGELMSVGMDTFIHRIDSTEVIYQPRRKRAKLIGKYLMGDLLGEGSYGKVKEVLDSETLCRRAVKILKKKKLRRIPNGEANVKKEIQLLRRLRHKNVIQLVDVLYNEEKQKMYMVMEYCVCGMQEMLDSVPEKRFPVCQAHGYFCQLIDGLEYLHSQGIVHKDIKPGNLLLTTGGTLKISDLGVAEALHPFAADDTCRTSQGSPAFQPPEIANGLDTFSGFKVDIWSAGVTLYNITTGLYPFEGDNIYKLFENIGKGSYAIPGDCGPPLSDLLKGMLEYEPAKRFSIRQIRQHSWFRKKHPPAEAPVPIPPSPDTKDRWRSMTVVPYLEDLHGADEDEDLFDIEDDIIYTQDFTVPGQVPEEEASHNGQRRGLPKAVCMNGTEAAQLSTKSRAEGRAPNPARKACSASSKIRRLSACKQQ
# [7] = biological target: Dual serine/threonine and tyrosine protein kinase (Homo sapiens) (UniProt Q6XUX3); test: Inhibition of RIPK5 assessed as residual activity at 10 uM relative to control
# Sequence of Dual serine/threonine and tyrosine protein kinase (Homo sapiens) (Q6XUX3 whole entry): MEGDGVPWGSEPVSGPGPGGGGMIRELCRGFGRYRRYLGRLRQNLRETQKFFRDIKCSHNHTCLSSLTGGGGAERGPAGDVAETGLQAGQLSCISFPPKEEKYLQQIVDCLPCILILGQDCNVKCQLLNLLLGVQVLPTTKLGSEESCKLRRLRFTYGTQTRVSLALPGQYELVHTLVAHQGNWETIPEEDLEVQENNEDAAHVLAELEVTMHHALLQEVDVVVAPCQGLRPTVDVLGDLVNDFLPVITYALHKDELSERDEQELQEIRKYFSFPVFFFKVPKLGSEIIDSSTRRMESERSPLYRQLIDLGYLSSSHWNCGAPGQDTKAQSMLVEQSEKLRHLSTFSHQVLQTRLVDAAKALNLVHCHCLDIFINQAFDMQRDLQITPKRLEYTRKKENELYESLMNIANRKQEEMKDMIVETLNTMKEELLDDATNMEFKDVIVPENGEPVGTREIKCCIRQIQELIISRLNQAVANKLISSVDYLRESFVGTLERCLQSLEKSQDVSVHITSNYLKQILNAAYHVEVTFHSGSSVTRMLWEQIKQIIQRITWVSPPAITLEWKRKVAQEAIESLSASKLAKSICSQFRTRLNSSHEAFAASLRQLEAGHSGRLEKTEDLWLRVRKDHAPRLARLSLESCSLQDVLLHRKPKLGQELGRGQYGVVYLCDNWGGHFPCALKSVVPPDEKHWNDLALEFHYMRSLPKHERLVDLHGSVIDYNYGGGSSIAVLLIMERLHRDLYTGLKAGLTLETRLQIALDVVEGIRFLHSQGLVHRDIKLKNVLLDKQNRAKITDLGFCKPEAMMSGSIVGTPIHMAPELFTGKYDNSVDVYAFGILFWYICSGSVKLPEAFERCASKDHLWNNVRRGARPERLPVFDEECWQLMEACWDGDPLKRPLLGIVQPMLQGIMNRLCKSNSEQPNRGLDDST
# [8] = biological target: Bone morphogenetic protein receptor type-1A (Homo sapiens) (UniProt P36894); test: Inhibition of BMPR1A assessed as residual activity at 10 uM relative to control
# Sequence of Bone morphogenetic protein receptor type-1A (Homo sapiens) (P36894 whole entry): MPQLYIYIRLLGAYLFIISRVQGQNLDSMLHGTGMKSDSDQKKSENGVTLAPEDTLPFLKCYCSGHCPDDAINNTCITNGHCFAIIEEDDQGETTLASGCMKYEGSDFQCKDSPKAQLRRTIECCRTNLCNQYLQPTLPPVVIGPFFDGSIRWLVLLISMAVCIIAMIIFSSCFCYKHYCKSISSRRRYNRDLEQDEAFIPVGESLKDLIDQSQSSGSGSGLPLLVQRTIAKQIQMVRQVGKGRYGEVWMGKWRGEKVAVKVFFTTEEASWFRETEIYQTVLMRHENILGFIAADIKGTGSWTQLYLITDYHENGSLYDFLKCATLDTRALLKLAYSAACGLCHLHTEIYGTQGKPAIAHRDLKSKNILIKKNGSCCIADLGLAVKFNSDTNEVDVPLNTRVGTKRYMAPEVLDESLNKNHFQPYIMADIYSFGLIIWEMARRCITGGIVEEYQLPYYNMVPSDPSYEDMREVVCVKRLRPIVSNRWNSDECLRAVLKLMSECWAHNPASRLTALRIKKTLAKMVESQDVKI
# [9] = biological target: Serine/threonine-protein kinase PknB (Mycobacterium tuberculosis) (UniProt P9WI81); test: Inhibition of Mycobacterium tuberculosis PKNB assessed as residual activity at 10 uM relative to control
# Sequence of Serine/threonine-protein kinase PknB (Mycobacterium tuberculosis) (P9WI81 whole entry): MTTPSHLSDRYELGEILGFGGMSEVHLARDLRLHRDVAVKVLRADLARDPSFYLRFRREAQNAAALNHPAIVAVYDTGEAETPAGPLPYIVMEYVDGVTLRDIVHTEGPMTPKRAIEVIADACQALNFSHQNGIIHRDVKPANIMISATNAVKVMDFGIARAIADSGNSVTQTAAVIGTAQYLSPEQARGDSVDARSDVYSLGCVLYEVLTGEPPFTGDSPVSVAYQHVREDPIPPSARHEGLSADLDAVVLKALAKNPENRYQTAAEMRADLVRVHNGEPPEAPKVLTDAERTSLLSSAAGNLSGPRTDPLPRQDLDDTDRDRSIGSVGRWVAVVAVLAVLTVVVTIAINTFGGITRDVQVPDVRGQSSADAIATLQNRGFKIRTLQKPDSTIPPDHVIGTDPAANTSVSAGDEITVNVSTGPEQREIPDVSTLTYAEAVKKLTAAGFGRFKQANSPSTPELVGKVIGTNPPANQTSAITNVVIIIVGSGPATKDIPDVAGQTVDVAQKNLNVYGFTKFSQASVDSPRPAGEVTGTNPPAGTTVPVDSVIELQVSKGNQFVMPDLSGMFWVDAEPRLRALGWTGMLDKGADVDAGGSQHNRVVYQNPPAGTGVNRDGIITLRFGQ
# [10] = biological target: T3, NUAK family SNF1-like kinase 1 (Homo sapiens) (UniProt O60285); test: Inhibition of NUAK1 assessed as residual activity at 10 uM
# T3 sequence (whole entry): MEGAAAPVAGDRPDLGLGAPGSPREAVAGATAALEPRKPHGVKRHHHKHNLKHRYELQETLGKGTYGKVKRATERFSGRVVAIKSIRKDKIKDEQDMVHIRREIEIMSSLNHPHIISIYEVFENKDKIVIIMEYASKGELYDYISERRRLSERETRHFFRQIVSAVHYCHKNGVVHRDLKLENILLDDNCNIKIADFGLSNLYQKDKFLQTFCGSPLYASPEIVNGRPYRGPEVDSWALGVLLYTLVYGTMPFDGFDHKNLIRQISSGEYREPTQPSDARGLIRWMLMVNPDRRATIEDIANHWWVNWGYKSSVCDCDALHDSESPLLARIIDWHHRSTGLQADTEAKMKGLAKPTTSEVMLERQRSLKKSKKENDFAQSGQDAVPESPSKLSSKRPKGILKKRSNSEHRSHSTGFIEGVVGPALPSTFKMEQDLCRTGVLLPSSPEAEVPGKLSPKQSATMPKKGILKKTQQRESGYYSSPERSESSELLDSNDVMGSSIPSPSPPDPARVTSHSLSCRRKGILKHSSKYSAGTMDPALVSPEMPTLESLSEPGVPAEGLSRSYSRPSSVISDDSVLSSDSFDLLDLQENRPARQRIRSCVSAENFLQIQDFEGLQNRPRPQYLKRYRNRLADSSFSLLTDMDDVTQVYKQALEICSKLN
# [11] = biological target: T2, Serine/threonine-protein kinase STK11 (Homo sapiens); test: Inhibition of LKB1 assessed as residual activity at 10 uM
# [12] = biological target: Dual specificity tyrosine-phosphorylation-regulated kinase 1A (Homo sapiens) (UniProt Q13627); test: Inhibition of DYRK1A assessed as residual activity at 10 uM
# How it was run: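 Standard radioactivity-based enzymatic kinase assays on a 131-kinase panel run by the Dundee profiling service; residual kinase activity recorded.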
# [13] = biological target: Ephrin type-A receptor 5 (Homo sapiens) (UniProt P54756); test: Inhibition of EPHA5 assessed as residual activity at 10 uM relative to control
# How it was run: (§1)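 Competition kinase-binding assay (KINOMEscan) across a non-redundant panel of 329 kinases beyond the radiometric panel; residual binding expressed relative to control.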
# [14] = tested on: Epidermal growth factor receptor (Homo sapiens), P00533 [T790M]; test: Inhibition of EGFR T790M mutant assessed as residual activity at 10 uM relative to control; type: protein assay; how it was run: as §1
# [15] = biological target: Epidermal growth factor receptor (Homo sapiens) (UniProt P04626+P00533+Q15303+P21860); test: Inhibition of EGFR L747-T751del, Sins mutant assessed as residual activity at 10 uM relative to control; type: protein assay; how it was run: as §1
# [16] = biological target: Tyrosine-protein kinase ZAP-70 (Homo sapiens) (UniProt P43403); test: Inhibition of ZAP70 assessed as residual activity at 1 uM
# Sequence of Tyrosine-protein kinase ZAP-70 (Homo sapiens) (P43403 whole entry): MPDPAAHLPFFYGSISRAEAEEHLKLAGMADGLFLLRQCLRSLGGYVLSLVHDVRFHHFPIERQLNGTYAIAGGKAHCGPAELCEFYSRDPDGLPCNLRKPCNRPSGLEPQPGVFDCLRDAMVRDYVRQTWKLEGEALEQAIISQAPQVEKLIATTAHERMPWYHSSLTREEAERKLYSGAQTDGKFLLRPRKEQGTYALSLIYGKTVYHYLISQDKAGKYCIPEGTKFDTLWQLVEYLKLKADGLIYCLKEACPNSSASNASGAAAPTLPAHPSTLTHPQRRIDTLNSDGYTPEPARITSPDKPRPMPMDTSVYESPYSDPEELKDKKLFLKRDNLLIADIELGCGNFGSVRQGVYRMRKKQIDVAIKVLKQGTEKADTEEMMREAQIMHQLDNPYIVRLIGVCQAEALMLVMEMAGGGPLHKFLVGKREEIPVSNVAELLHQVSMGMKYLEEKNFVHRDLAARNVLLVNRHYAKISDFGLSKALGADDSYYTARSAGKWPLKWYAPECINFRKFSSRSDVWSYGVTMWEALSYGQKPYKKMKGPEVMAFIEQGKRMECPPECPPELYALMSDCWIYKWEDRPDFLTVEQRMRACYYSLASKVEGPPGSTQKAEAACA
# [17] = biological target: Serine/threonine-protein kinase MRCK alpha (Homo sapiens) (UniProt Q5VT25); test: Inhibition of MRCKA assessed as residual activity at 10 uM relative to control
# [18] = biological target: Myotonin-protein kinase (Homo sapiens) (UniProt Q09013); test: Inhibition of DMPK assessed as residual activity at 10 uM relative to control; how it was run: as §1
# Sequence of Myotonin-protein kinase (Homo sapiens) (Q09013 whole entry): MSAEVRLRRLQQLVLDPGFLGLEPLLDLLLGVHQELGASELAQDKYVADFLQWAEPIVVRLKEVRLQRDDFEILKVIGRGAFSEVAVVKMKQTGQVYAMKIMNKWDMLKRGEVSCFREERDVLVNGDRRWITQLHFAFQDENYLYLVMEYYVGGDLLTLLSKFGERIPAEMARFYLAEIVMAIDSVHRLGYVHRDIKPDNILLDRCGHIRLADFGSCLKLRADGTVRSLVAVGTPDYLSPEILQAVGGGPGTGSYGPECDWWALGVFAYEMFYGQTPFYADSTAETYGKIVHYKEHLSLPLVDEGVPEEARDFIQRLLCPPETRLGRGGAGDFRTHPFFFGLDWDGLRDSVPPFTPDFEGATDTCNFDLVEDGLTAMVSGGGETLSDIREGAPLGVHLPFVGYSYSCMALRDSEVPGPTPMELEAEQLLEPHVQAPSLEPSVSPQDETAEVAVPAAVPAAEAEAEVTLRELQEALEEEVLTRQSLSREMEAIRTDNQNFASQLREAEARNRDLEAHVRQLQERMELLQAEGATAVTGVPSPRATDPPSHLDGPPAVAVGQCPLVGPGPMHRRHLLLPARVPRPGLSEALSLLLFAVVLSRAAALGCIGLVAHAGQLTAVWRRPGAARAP
# Sequence of Serine/threonine-protein kinase TBK1 (Homo sapiens) (Q9UHD2 whole entry): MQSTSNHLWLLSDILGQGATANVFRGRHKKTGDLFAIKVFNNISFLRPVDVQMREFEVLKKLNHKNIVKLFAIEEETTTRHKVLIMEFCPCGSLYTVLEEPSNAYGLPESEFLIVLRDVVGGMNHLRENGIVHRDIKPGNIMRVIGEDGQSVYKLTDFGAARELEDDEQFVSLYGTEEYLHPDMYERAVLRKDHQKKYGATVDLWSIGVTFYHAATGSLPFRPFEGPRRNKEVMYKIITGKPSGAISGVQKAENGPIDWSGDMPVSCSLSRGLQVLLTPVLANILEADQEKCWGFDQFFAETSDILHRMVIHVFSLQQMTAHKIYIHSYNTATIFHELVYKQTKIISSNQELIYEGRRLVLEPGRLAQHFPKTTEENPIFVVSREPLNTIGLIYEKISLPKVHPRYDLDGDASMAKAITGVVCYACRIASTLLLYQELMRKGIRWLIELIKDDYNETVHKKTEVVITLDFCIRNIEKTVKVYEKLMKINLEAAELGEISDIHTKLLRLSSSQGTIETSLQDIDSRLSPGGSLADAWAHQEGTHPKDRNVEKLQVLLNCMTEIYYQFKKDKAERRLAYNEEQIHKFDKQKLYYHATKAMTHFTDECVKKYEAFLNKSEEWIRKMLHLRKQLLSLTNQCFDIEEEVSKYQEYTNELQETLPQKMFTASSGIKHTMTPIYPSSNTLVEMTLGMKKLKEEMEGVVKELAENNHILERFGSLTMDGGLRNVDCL
smiles,measurement,setting,value
O=C(Nc1cccnc1)c1cc(-c2ccnc(F)c2)ccc1OCc1ccccc1,Activity,[1],68%
same,Activity,[2],59%
same,Activity,[3],102%
same,Activity,[4],50%
same,Activity,[5],60%
same,Activity,[6],71%
same,Activity,[7],69%
same,Activity,[8],41%
same,Activity,[9],72%
same,Activity,[10],58%
same,Activity,[11],105%
same,Activity,[12],104%
same,Activity,[13],48%
same,Activity,[14],40%
same,Activity,[15],69%
same,Activity,[16],103%
same,Activity,[17],56%
same,Activity,[18],58%
